Experimental data: ChEMBL document CHEMBL5335768, “Expanding the knowledge around antitubercular 5-(2-aminothiazol-4-yl)isoxazole-3-carboxamides: Hit-to-lead optimization and release of a novel antitubercular chemotype via scaffold derivatization” (Eur J Med Chem, 2023)
In brackets after ≈: the same amount, converted by molar mass. Activity calls are given as the source filed them. The rule behind the calls is not given here.

Tests used:
[1] = system: Mycobacterium tuberculosis; test: Antitubercular activity against Mycobacterium tuberculosis H37Rv assessed as inhibition of bacterial growth incubated for 7 days by REMA method; assay type: functional; conditions: Mycobacterium tuberculosis, H37Rv, 168 h; time 7 day; read-out: MIC90
[2] = Drug metabolism in human liver microsomes assessed as 5-(2-((4-(hydroxymethyl)phenyl)amino)thiazol-4-yl)-N-(pyridin-2-yl)isoxazole-3-carboxamide formation at 100 uM measured after 180 mins by HR-MS analysis; assay type: ADME, Microsome; conditions: 3 h
In short: (§1)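 Metabolite ID: test compound at 100 μM initial concentration in pooled HLM incubates. Aliquots were taken at start and after 180 min, quenched with ACN, centrifuged and analysed by full-scan LC-HR-MS (Orbitrap, ESI+ and ESI−, resolution 15000). Data-dependent CID MS/MS was acquired at 30–35 V.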

[3] = Drug metabolism in human liver microsomes assessed as 5-(2-((3-hydroxy-4-methylphenyl)amino)thiazol-4-yl)-N-(pyridin-2-yl)isoxazole-3-carboxamide formation at 100 uM measured after 180 mins by HR-MS analysis; assay type: ADME, Microsome; conditions: 3 h; in short: as §1
[4] = Drug metabolism in human liver microsomes assessed as retention time of metabolite with molecular mass [M+30] at 250 nM by HPLC-MS/MS analysis; assay type: ADME, Microsome; conditions: 0.25 µM
[5] = Drug metabolism in human liver microsomes assessed as retention time of 5-(2-((4-(hydroxymethyl)phenyl)amino)thiazol-4-yl)-N-(pyridin-2-yl)isoxazole-3-carboxamide at 250 nM by HPLC-MS/MS analysis; assay type: ADME, Microsome; conditions: 0.25 µM
In short: (§2)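 Spiking: 10 μL HLM incubate was diluted with 90 μL ACN alone or with 250 nM of each synthetic hydroxylated standard in ACN. After centrifugation, HPLC-MS/MS retention times were compared for co-elution with the metabolites.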

[6] = Drug metabolism in human liver microsomes assessed as retention time of 5-(2-((3-hydroxy-4-methylphenyl)amino)thiazol-4-yl)-N-(pyridin-2-yl)isoxazole-3-carboxamide at 250 nM by HPLC-MS/MS analysis; assay type: ADME, Microsome; conditions: 0.25 µM; in short: as §2
Mycobacterium marinum [7] = test: Antitubercular activity against Mycobacterium marinum ATCC BAA-535 assessed as inhibition of bacterial growth measured after 3 weeks by broth microdilution method; assay type: functional; conditions: ATCC BAA-535, 504 h
[8] = Cytotoxicity against human THP-1 cells assessed as reduction in cell viability measured after 72 hrs by MTT assay; assay type: toxicity, cell-based
In short: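 THP-1 monocytes were differentiated to macrophages with PMA 100 ng/mL for 72 h. They were then exposed to compounds at 1, 10, 50 and 100 μM for 72 h, each tested twice. MTT at 1 mg/mL in RPMI with 5% FBS was added for 2 h at 37 °C; formazan was dissolved in DMSO and read at 570 nm. Viability is given as % of control; IC50 from non-linear regression.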

[9] = Half life in human liver microsomes at 1 uM preincubated with NADP+ for 5 mins prior to compound addition by HPLC-MRM-MS analysis; assay type: ADME, Microsome
In short: (§3)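 Pooled HLM at 1 mg/mL protein in 100 mM PBS pH 7.4 with an NADPH-regenerating mix: G6P 10 mM, NADP+ 2 mM, MgCl2 5 mM, G6PDH 1.5 U/mL (stock concentrations). Pre-incubated 5 min at 37 °C, then compound added to 1 μM final (1% DMSO).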

[10] = Metabolic stability of the compound in human liver microsomes assessed as parent residual fraction at 1 uM preincubated with NADP+ for 5 mins prior to compound addition by HPCLC-MRM-MS analysis; assay type: ADME, Microsome; conditions: read-out: Stability; in short: as §3
[11] = Drug metabolism in human liver microsomes assessed as 5-(2-((4-(hydroxymethyl)phenyl)amino)thiazol-4-yl)-N-phenylisoxazole-3-carboxamide formation at 100 uM measured after 180 mins by HR-MS analysis; assay type: ADME, Microsome; conditions: 3 h; in short: as §1
[12] = Drug metabolism in human liver microsomes assessed as 5-(2-((3-hydroxy-4-methylphenyl)amino)thiazol-4-yl)-N-phenylisoxazole-3-carboxamide formation at 100 uM measured after 180 mins by HR-MS analysis; assay type: ADME, Microsome; conditions: 3 h; in short: as §1
[13] = Drug metabolism in human liver microsomes assessed as retention time of 5-(2-((4-(hydroxymethyl)phenyl)amino)thiazol-4-yl)-N-phenylisoxazole-3-carboxamide at 250 nM by HPLC-MS/MS analysis; assay type: ADME, Microsome; conditions: 0.25 µM; in short: as §2
[14] = Drug metabolism in human liver microsomes assessed as retention time of 5-(2-((3-hydroxy-4-methylphenyl)amino)thiazol-4-yl)-N-phenylisoxazole-3-carboxamide at 250 nM by HPLC-MS/MS analysis; assay type: ADME, Microsome; conditions: 0.25 µM; in short: as §2
Mycobacterium marinum [15] = test: Antitubercular activity against mCherry-labeled Mycobacterium marinum infected in Zebra fish larvae assessed as reduction in granuloma formation at 6 to 8 ng, iv; assay type: functional, organism-based; conditions: dose 6-8 ng
[16] = Toxicity in Zebrafish infected with Mycobacterium marinum assessed as enlarged heart at 6 to 8 ng. iv; set-up: species or system Danio rerio; conditions: in vivo, dose 6-8 ng
[17] = Toxicity in Zebrafish infected with Mycobacterium marinum assessed as enlarged yolk sac area at 6 to 8 ng. iv; set-up: species or system Danio rerio; conditions: in vivo, dose 6-8 ng
[18] = system: Mycobacteroides abscessus; test: Antitubercular activity against Mycobacterium abscessus Bamboo assessed as inhibition of bacterial growth at 100 uM measured after 3 days by broth microdilution method; assay type: functional; conditions: 72 h, time 3 day
In short: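 Twofold serial dilutions inoculated at OD600 0.05; incubated at 37 °C, shaking at 110 rpm, for 3 days (M. abscessus Bamboo) or 4 days (M. avium 11). […] Clarithromycin positive control; data representative of two independent replicates.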

Mycobacterium avium = test: Antitubercular activity against Mycobacterium avium 11 assessed as inhibition of bacterial growth at 100 uM measured after 4 days by broth microdilution method; assay type: functional; conditions: Mycobacterium avium, 11, 96 h, time 4 day

| Compound | MIC90 [1] | IC50 at 72 h [8] | t1/2 [9] | remaining at 1 µM [10] | inhibition at 100 µM [18] | inhibition at 100 µM (Mycobacterium avium) | also measured |
| --- | --- | --- | --- | --- | --- | --- | --- |
| Cc1ccc(Nc2nc(-c3cc(C(=O)Nc4ccccn4)no3)cs2)cc1 | 0.5 µg/mL (≈ 1.32 µM) | 22 µg/mL (≈ 58.3 µM) | 16 min | – | – | – | Drug metabolism [2]: Metabolite_Detected; Drug metabolism [3]: Metabolite_Detected; Retention_time [4]: 21.97 min; Retention_time [5]: 21.01 min; Retention_time [6]: 23.73 min; MIC90 (Mycobacterium marinum [7]): 0.5 µg/mL (≈ 1.32 µM) |
| O=C(Nc1ccccc1)c1cc(-c2csc(Nc3ccc(C(F)(F)F)cc3)n2)on1 | > 20 µg/mL | – | – | 71% | – | – | – |
| Cc1ccc(Nc2nc(-c3cc(C(=O)Nc4ccccc4)no3)cs2)cc1 | 1 µg/mL (≈ 2.66 µM) | 88 µg/mL (≈ 234 µM) | 35 min | – | – | – | Drug metabolism [11]: Metabolite_Detected; Drug metabolism [12]: Metabolite_Detected; Retention_time [13]: 22.95 min; Retention_time [14]: 25.44 min; Retention_time [4]: 23.65 min; MIC90 (Mycobacterium marinum [7]): 0.5 µg/mL (≈ 1.33 µM); Activity (Mycobacterium marinum [15]): Active; Activity [16]: Toxic; Activity [17]: Toxic |
| Nc1nc(-c2cc(C(=O)Nc3ccccn3)no2)cs1 | > 20 µg/mL | – | – | 96% | – | – | – |
| Cc1ccc(Nc2nc(-c3cc(C(=O)Nc4cc(C)ccn4)no3)cs2)cc1 | 1 µg/mL (≈ 2.55 µM) | 86.3 µg/mL (≈ 220 µM) | – | – | 50% | 50% | – |
| Nc1nc(-c2cc(C(=O)Nc3ccccc3)no2)cs1 | > 20 µg/mL | – | – | 97% | – | – | – |
| O=C(Nc1ccccc1)c1cc(-c2csc(Nc3cc(Cl)c(Cl)c(Cl)c3)n2)on1 | > 20 µg/mL | – | – | 101% | – | – | – |
| O=C(Nc1ccccc1)c1cc(-c2csc(Nc3ccccc3)n2)on1 | 1.25 µg/mL (≈ 3.45 µM) | 11.9 µg/mL (≈ 32.8 µM) | 43 min | – | 50% | 50% | – |
| O=C(Nc1ccccn1)c1cc(-c2csc(Nc3ccccc3)n2)on1 | > 20 µg/mL | – | 66 min | – | 50% | 50% | – |
| O=C(Nc1ccccn1)c1cc(-c2csc(Nc3ccc(C(F)(F)F)cc3)n2)on1 | > 20 µg/mL | – | – | 85% | – | – | – |
